Results gathered from unrelated publications.
Compare with care: the assays were run in different laboratories.
Target: Cyclin-dependent kinase 14 (CDK14, Homo sapiens, UniProt O94921)

For `CN(C)c1nccc(-c2cnc3ncccn23)n1`, the remaining binding was 100% (binding; 1 µM).
`CNC(=O)[C@@H]1CC[C@@H](n2c(-c3ccc4cnccc4c3)nc3ccc(C(=O)NCc4cccc(C(N)=O)c4)cc32)C1` has a remaining binding of 100% (binding, competition with immobilised ligand; 1 µM).
The remaining binding of `COc1ccnn2ncc(-c3ccnc(N(C)C)n3)c12` is reported as 100% (binding; 1 µM).
For `O=C(Nc1cnc(Oc2ccc(F)cc2)nc1)N1CCc2ncccc2[C@@H]1c1ccc(F)cc1`, the remaining binding was 100% (cell-free assay, competition with immobilised ligand; 1 µM).
For `F[C@@H]1CCN(c2nccc(-c3cnn4ncccc34)n2)C1`, the remaining binding was 100% (binding; 1 µM).
`COc1cnc(Nc2cccc(S(N)(=O)=O)c2)nc1N1CCN(c2ccccc2)C(=O)C1` gave a remaining binding of 100% (binding, competition with immobilised ligand; 1 µM).
With `Cc1cnn2ncc(-c3ccnc(N(C)C)n3)c2c1` the remaining binding was 91% (binding; 1 µM).
The remaining binding of `CCOC(=O)c1cc2cc(-c3cc(C(=O)NCc4ccc(C(=O)O)cc4)nn3C)ccc2[nH]1` is reported as 100% (cell-free assay, competition with immobilised ligand; 0.1 µM).
`FC(F)(F)Oc1cccc(-c2cnc3ccc(-c4ccncc4)nn23)c1` gave a remaining binding of 68% (cell-free assay, competition with immobilised ligand; 5 µM).
The remaining binding of `O=C(N1CCS(=O)(=O)CC1)N1C[C@H](c2ccc(OC(F)(F)F)cc2)C[C@H](c2nc(C3CC3)no2)C1` is reported as 100% (cell-free assay, competition with immobilised ligand; 1 µM).
`O=C(NCCCN1CCOCC1)c1ccc(Nc2nccc(-c3cc4ccccc4s3)n2)cc1` has a remaining binding of 100% (binding, competition with immobilised ligand; 1 µM).
With `O=C(Nc1c[nH]nc1C(=O)NC1CCNCC1)c1cc(F)cc(F)c1` the remaining binding was 99% (binding, competition with immobilised ligand; 1 µM).
For `O=C(NCCCN1CCOCC1)c1ccc(Nc2ncc(Cl)c(-c3ccc(Cl)s3)n2)cc1`, the remaining binding was 37% (binding, competition with immobilised ligand; 1 µM).
With `CN(CCCC(F)(F)F)c1nccc(-c2cnn3ncccc23)n1` the remaining binding was 93% (binding; 1 µM).
`CN(C(=O)c1ccccc1)c1cc(N(C)c2ccc3c(c2)CCc2ccc(C(=O)NCCN4CCOCC4)cc2C3=O)ccc1F` has a remaining binding of 100% (cell-free assay, competition with immobilised ligand; 1 µM).
`N[C@@H]1CCN(c2nccc(-c3cnn4ncccc34)n2)C1` has a remaining binding of 100% (binding; 1 µM).
With `Cc1cc(C)c(-n2ccn3nc(-c4cccnc4)cc23)cc1NC(=O)c1cc(C#N)cc(S(F)(F)(F)(F)F)c1` the remaining binding was 100% (cell-free assay, competition with immobilised ligand; 0.1 µM).
The remaining binding of `c1cncc(-c2cccc(Nc3nccc(NC4CCCCC4)n3)c2)c1` is reported as 90% (binding, competition with immobilised ligand; 10 µM).
